pIC50: −log10 of the molar value. The source made the active and inactive calls. The calls are words filed in the database; no cut-off is given here.
Experiments:
[1] = molecular target: T1, Phospholipase A and acyltransferase 2 (Homo sapiens, UniProt Q9NWW9); assay: Inhibition of full-length C-terminal FLAG-tagged human PLAAT2 expressed in HEK293T cell lysate preincubated for 30 mins followed by MB064 addition and measured after 20 mins by SDS-PAGE based ABPP analysis; format: cell-free, HEK-293T
T1 sequence (Q9NWW9 whole entry): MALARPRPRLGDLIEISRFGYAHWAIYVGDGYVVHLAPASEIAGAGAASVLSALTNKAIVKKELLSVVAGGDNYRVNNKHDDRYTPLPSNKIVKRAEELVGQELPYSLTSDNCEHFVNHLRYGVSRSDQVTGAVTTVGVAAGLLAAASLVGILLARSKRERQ
Procedure, shortened: (§1)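 Dose–response competitive ABPP on cytosol only, from HEK293T overexpressing FLAG-tagged PLAAT. Inhibitor 30 min rt, then MB064 20 min rt. PLAAT2 0.25 μg/μL with 250 nM probe; PLAAT3 0.5 μg/μL with 250 nM; PLAAT4 and PLAAT5 1 μg/μL with 500 nM. Fluorescence normalized to Coomassie. IC50 from curves, reported as pIC50 ± SEM, n = 3.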

[2] = molecular target: T2, Phospholipase A and acyltransferase 3 (Homo sapiens, UniProt P53816); assay: Inhibition of full-length C-terminal FLAG-tagged human PLAAT3 expressed in HEK293T cell lysate preincubated for 30 mins followed by MB064 addition and measured after 20 mins by SDS-PAGE based ABPP analysis; format: cell-free, HEK-293T; procedure, shortened: as §1
T2 sequence (P53816 whole entry): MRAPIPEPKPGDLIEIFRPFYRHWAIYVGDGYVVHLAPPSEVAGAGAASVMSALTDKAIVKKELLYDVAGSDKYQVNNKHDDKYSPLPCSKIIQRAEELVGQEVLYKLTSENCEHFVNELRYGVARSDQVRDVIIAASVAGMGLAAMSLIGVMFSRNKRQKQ

[3] = molecular target: T3, Phospholipase A and acyltransferase 4 (Homo sapiens, UniProt Q9UL19); assay: Inhibition of full-length C-terminal FLAG-tagged human PLAAT4 expressed in HEK293T cell lysate preincubated for 30 mins followed by MB064 addition and measured after 20 mins by SDS-PAGE based ABPP analysis; format: cell-free, HEK-293T; procedure, shortened: as §1
T3 sequence (Q9UL19 whole entry): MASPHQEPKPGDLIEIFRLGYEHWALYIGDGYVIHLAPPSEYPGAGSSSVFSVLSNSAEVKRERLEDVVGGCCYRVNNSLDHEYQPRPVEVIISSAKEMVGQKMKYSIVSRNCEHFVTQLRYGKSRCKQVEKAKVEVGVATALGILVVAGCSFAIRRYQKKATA

[4] = molecular target: T4, Phospholipase A and acyltransferase 5 (Homo sapiens, UniProt Q96KN8); assay: Inhibition of full-length C-terminal FLAG-tagged human PLAAT5 expressed in HEK293T cell lysate preincubated for 30 mins followed by MB064 addition and measured after 20 mins by SDS-PAGE based ABPP analysis; format: cell-free, HEK-293T; procedure, shortened: as §1
T4 sequence (Q96KN8 whole entry): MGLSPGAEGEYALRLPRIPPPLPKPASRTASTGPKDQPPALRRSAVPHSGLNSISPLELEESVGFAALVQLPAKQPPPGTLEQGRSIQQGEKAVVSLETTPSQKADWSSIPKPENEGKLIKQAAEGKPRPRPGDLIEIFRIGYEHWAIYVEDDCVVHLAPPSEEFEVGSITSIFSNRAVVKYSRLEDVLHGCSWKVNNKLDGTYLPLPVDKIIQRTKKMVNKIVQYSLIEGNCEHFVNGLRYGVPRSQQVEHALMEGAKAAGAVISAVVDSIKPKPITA

Homo sapiens [5] = species on record: Homo sapiens; assay: Selectivity index, difference between pIC50 for full-length C-terminal FLAG-tagged human PLAAT5 expressed in HEK293T cell lysate to pIC50 for full-length C-terminal FLAG-tagged human PLAAT2 expressed in HEK293T cell lysate
Procedure, shortened: (§2)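 Cytosol of HEK293T cells transiently transfected (PEI) with C-terminal FLAG-tagged human PLAAT, harvested at 48 or 72 h. Dose-response: pretreated with inhibitor or DMSO for 30 min at rt, then labelled with MB064 for 20 min at rt. Protein and MB064: PLAAT2 0.25 μg/μL, 250 nM; PLAAT3 0.5 μg/μL, 250 nM; PLAAT4 1 μg/μL, 500 nM; PLAAT5 1 μg/μL, 500 nM. Read by SDS-PAGE in-gel fluorescence normalized to Coomassie. Triplicate pIC50s; index is the pIC50 difference.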

Homo sapiens [6] = species on record: Homo sapiens; assay: Selectivity index, difference between pIC50 for full-length C-terminal FLAG-tagged human PLAAT5 expressed in HEK293T cell lysate to pIC50 for full-length C-terminal FLAG-tagged human PLAAT3 expressed in HEK293T cell lysate; procedure, shortened: as §2
Homo sapiens [7] = species on record: Homo sapiens; assay: Selectivity index, difference between pIC50 for full-length C-terminal FLAG-tagged human PLAAT5 expressed in HEK293T cell lysate to pIC50 for full-length C-terminal FLAG-tagged human PLAAT4 expressed in HEK293T cell lysate; procedure, shortened: as §2
[8] = molecular target: T5, Phospholipase A and acyltransferase 2 (Homo sapiens) (UniProt Q9NWW9); assay: Inhibition of full-length C-terminal FLAG-tagged human PLAAT2 expressed in HEK293T cell lysate at 10 uM preincubated for 30 mins followed by MB064 addition and measured after 20 mins by SDS-PAGE based ABPP analysis; format: cell-free; details: HEK-293T
T5 sequence (whole entry): T1 sequence (Q9NWW9 whole entry)
Procedure, shortened: (§3)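 Cytosol from HEK293T cells transiently transfected (PEI) with C-terminal FLAG-tagged human PLAAT, harvested 48–72 h. Inhibitor 10 μM, 30 min rt, then MB064 probe 20 min rt. Protein/MB064: PLAAT2 0.25 μg/μL, 250 nM; PLAAT3 0.5 μg/μL, 250 nM; PLAAT4 1 μg/μL, 500 nM; PLAAT5 1 μg/μL, 500 nM. Read-out: in-gel fluorescence after SDS-PAGE, normalized to Coomassie. Triplicate.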

[9] = molecular target: Phospholipase A and acyltransferase 3 (Homo sapiens) (UniProt P53816); assay: Inhibition of full-length C-terminal FLAG-tagged human PLAAT3 expressed in HEK293T cell lysate at 10 uM preincubated for 30 mins followed by MB064 addition and measured after 20 mins by SDS-PAGE based ABPP analysis; format: cell-free; details: HEK-293T; procedure, shortened: as §3
[10] = molecular target: Phospholipase A and acyltransferase 4 (Homo sapiens) (UniProt Q9UL19); assay: Inhibition of full-length C-terminal FLAG-tagged human PLAAT4 expressed in HEK293T cell lysate at 10 uM preincubated for 30 mins followed by MB064 addition and measured after 20 mins by SDS-PAGE based ABPP analysis; format: cell-free; details: HEK-293T; procedure, shortened: as §3
[11] = molecular target: T6, Phospholipase A and acyltransferase 5 (Homo sapiens) (UniProt Q96KN8); assay: Inhibition of full-length C-terminal FLAG-tagged human PLAAT5 expressed in HEK293T cell lysate at 10 uM preincubated for 30 mins followed by MB064 addition and measured after 20 mins by SDS-PAGE based ABPP analysis; format: cell-free; details: HEK-293T; procedure, shortened: as §3
T6 sequence (whole entry): T4 sequence (Q96KN8 whole entry)

Row | pIC50 [1] | pIC50 [2] | pIC50 [3] | pIC50 [4] | Selectivity Index (Homo sapiens [5]) | Selectivity Index (Homo sapiens [6]) | Selectivity Index (Homo sapiens [7]) | inhibition [8] | inhibition [9] | inhibition [10] | inhibition [11] | SMILES
1 | 5.40 | 5.40 | 5.90 | 6.90 | 10 to 30 | 10 to 30 | 10 to 30 | – | – | – | – | O=C(CCc1ccc(Oc2ccccc2)cc1)C(=O)NCCc1ccccc1
2 | < 5.00 | < 5.00 | < 5.00 | < 5.00 | – | – | – | inactive | inactive | inactive | inactive | O=C(NCCc1ccccc1)C(O)CCc1ccc(Cl)cc1 (stereo not given)

From ChEMBL document CHEMBL4622983, “Structure-Activity Relationship Studies of α-Ketoamides as Inhibitors of the Phospholipase A and Acyltransferase Enzyme Family” (J Med Chem, 2020)
